Screening results: PubChem BioAssay, several laboratories
An excerpt weighted towards active compounds, which were near 2.1% of everything screened.
SMARCA2 activ – activators of SMARCA2 function; 1% of 370,000 active; MG213 cells, MMTV-luciferase reporter, dexamethasone, overnight; activation, % at 9.1 µM; in the data active means activation above about 7.8%
MC4R barr agon – agonists of human melanocortin 4 receptor (MC4R) beta-arrestin. P32245. U2OS MC4R beta-arrestin complementation, luminescence; percent of melanotan II response, DMSO zero. activation, % at 8.9 µM. 0.98% of 360,000 active;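 active means activation above a per-plate cutoff, the mean activation of sample wells on that plate plus 3 SD, cut at about 8% in these data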
Target sequence (P32245 whole entry, looked up): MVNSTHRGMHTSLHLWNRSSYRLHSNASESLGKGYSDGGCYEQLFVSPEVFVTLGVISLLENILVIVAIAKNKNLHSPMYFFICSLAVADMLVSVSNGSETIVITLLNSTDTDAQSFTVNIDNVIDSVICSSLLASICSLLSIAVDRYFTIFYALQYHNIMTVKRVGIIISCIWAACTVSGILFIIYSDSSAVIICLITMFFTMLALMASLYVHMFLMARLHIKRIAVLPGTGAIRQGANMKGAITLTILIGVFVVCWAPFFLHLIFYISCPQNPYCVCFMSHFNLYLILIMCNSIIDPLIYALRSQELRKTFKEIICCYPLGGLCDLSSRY
MC4R antag cAMP – antagonists of human melanocortin 4 receptor (MC4R) | P32245 | MC4R-expressing cells, MTII-stimulated cAMP, LANCE TR-FRET | inhibition, % at 6.5 µM | 0.48% of 360,000 active;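 active means inhibition above its plate's cutoff, the mean of tested wells on that plate plus 3 SD, cut at about 29% in these data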
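material = U2OS cells stably expressing human melanocortin 4 receptor (MC4R) | also added = Melanotan II challenge | dosing = single nominal compound dose of 6.5 µM | detection = TR-FRET with Eu-cAMP and labeled anti-cAMP, 671 nm | replication = singlicate | timing = compound 30 min, challenge 1 h, detection 1 h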
CFTR F508del cor – correctors of CFTR F508del function in bronchial epithelial cells. CFBE cells, YFP halide quenching; stimulated with forskolin plus potentiator P3; % fluorescence drop versus neutral controls. 0.36% of 350,000 active. activity (quench increase), % at 7.58 µM;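 active means mean added fluorescence quench of at least 8% versus neutral control, with both replicates also reaching 8%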;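 further: cells transiently co-express mutant CFTR-F508del with the halide-sensitive YFP; corrector assay measuring rescue of mutant channel to the surface after 24 h compound exposure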
SMARCA2 act conf – SMARCA2 activation, confirmation screen | MG213 cells, MMTV-luciferase with dexamethasone, luminescence, overnight; MG213 cells expressing E1A, Rb sequestered; DMSO wells 0%, reference activator 100% | shares compounds with SMARCA2 activ | activation, % at 9.1 µM | 30% of 3,500 active;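 active means activation above its plate's cutoff, the mean activation of tested wells plus 3 SD, cut at about 7.9% in these data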
VP16 Luc act – activates GAL4-VP16 luciferase, flagging SMARCA2 activator hits | shares compounds with SMARCA2 activ | HEK293 GAL4-VP16 pG5luc reporter, luciferase luminescence; scaled: DMSO wells 0%, SAHA wells 100% | activation, % at 9.1 µM | 41% of 3,500 active;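 active means activation above the solvent-only control well mean plus 3 SD, averaged across control plates, cut at about 5.2% in these data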
Large screens that a line does not name were inactive (follow-up assays come after a bar, where shown).

CCCNC(=O)C1(C)CCCN(C(=O)c2cccc(Cl)c2)C1 (configuration not stated)	SMARCA2 activ 9.3 | SMARCA2 act conf inactive | VP16 Luc act inactive
CC1CCCCN1CCCNC(=O)c1ccc2nc(N3CCCCC3)sc2c1 (configuration not stated)	SMARCA2 activ 17 | SMARCA2 act conf 9.4 | VP16 Luc act 9.8
C[C@H](CO)N1C[C@H](C)[C@H](CN(C)C(=O)Nc2ccc(C(F)(F)F)cc2)Oc2ccc(NC(=O)CCC(F)(F)F)cc2C1=O	none (no result: SMARCA2 activ, MC4R barr agon, MC4R antag cAMP)
COc1ccc(-c2nc(-c3ccncc3)no2)cc1OC	SMARCA2 activ 12 (no result: CFTR F508del cor) | SMARCA2 act conf inactive | VP16 Luc act 8.8
O=C(/C=C/c1c(Cl)cccc1Cl)NCCc1ccccc1	SMARCA2 activ 11 (no result: CFTR F508del cor) | SMARCA2 act conf inactive | VP16 Luc act inactive
C/C=C/c1cnc2c(c1)C(=O)N([C@H](C)CO)C[C@H](C)[C@H](CN(C)C(=O)c1ccc3c(c1)OCO3)O2	none (no result: SMARCA2 activ, MC4R barr agon, MC4R antag cAMP)
COC(=O)C1CN(Cc2ccc(Cl)cc2)CCS(=O)(=O)N1Cc1cn(Cc2ccc(Cl)cc2)nn1 (configuration not stated)	none (no result: MC4R barr agon, MC4R antag cAMP, CFTR F508del cor)
O=C(COc1ccccc1/C=C\c1[nH]c(=O)[nH]c(=O)c1[N+](=O)[O-])Nc1ccccc1	SMARCA2 activ 11 | SMARCA2 act conf 13 | VP16 Luc act inactive
O=C(c1cccc(F)c1)N1CC2(C1)[C@H](c1ccccc1)[C@@H](CO)N2C(=O)C1CCOCC1	none (no result: SMARCA2 activ, MC4R barr agon, MC4R antag cAMP)
CCCc1cc(=O)c2ccc(OC/C(C)=N/O)cc2o1	SMARCA2 activ 8.5 | SMARCA2 act conf inactive | VP16 Luc act inactive
COc1ccc(S(=O)(=O)N(C)C[C@@H]2Oc3ncc(C#CC4(O)CCCC4)cc3C(=O)N([C@@H](C)CO)C[C@@H]2C)cc1	none (no result: SMARCA2 activ, MC4R barr agon, MC4R antag cAMP)
C[C@@H]1CN([C@H](C)CO)C(=O)c2cc(C#Cc3ccccc3)cnc2O[C@H]1CN(C)S(=O)(=O)c1ccccc1F	none (no result: SMARCA2 activ, MC4R barr agon, MC4R antag cAMP)
Cc1occc1C(=O)NNC(=O)C1CC1	SMARCA2 activ 9.5 | SMARCA2 act conf inactive | VP16 Luc act inactive
CCOC(=O)c1cnn(-c2cccc(Cl)c2)c1N	SMARCA2 activ 9.4 (no result: CFTR F508del cor) | SMARCA2 act conf inactive | VP16 Luc act inactive
CC(C)Nc1ccc(Nc2ccnc3cc4ccccc4cc23)cc1	SMARCA2 activ 12, MC4R barr agon 8.5, CFTR F508del cor 27 | SMARCA2 act conf 9.1 | VP16 Luc act inactive
COc1ccc(/C=N/Nc2cc(C)nc3c(C)cccc23)cc1	SMARCA2 activ 9.1 | SMARCA2 act conf 32 | VP16 Luc act inactive
O=C(COC(=O)C12CC3CC(CC(O)(C3)C1)C2)Nc1ccc(Br)cc1F	SMARCA2 activ 9.4 | SMARCA2 act conf inactive | VP16 Luc act 8.2
O=C(CSc1nnc(Cc2cc(=O)[nH]c(=O)[nH]2)n1-c1ccccc1)N1CCCCC1	none
Cn1c2ccccc2c2cnn(CC(=O)Nc3ccccc3Br)c(=O)c21	none
Cn1ccc(C(=O)N/N=C/c2ccccc2[N+](=O)[O-])n1	SMARCA2 activ 8.2 | SMARCA2 act conf inactive | VP16 Luc act inactive
COc1ccc(-c2noc(-c3ccc4c(c3)OCO4)n2)cc1	SMARCA2 activ 14 (no result: CFTR F508del cor) | SMARCA2 act conf 15 | VP16 Luc act 9.3
CC#CC#Cc1cccc(=O)o1	SMARCA2 activ 9.8 | SMARCA2 act conf 15 | VP16 Luc act inactive
Cc1ccc(Cn2c(Sc3ncccn3)nc3c2c(=O)[nH]c(=O)n3C)cc1	none (no result: CFTR F508del cor)
Cc1cc2c(sc3ccccc32)c(C)n1	none
Oc1csc(Cc2nc(-c3ccccc3F)cs2)n1	SMARCA2 activ 10.4 | SMARCA2 act conf 16.6 | VP16 Luc act 7.0
COc1ccc2nc3cc(Cl)ccc3c(Nc3ccc(O)c(CN4CCN(C)CC4)c3)c2c1	SMARCA2 activ 20.1 | SMARCA2 act conf 90.8 | VP16 Luc act inactive
Cc1ccccc1-c1ccc2c(c1)O[C@@H](CN(C)C(=O)C1CC1)[C@H](C)CN([C@@H](C)CO)S2(=O)=O	none (no result: SMARCA2 activ, MC4R barr agon, MC4R antag cAMP)
O=c1c(C(c2ccc(F)cc2)c2c(O)nc3n(c2=O)CCS3)c(O)nc2n1CCS2	SMARCA2 activ 9.3 | SMARCA2 act conf inactive | VP16 Luc act inactive
O=C(CNS(=O)(=O)c1ccccc1)NCC(=O)N1CCCCC1	none
Cc1ccc2nc(Nc3nc(-c4ccccc4)cc(=O)[nH]3)nc(C)c2c1	none (no result: CFTR F508del cor)
COc1cccc(-c2ccc3c(c2)[C@H]2[C@H](CCN2C(=O)C2CCCCC2)[C@@H](CO)N3)c1	none (no result: SMARCA2 activ, MC4R barr agon, MC4R antag cAMP)
Cc1sc2nc(CN3CCCCC3)nc(Nc3ccc4c(c3)OCCO4)c2c1C	SMARCA2 activ 9.2 | SMARCA2 act conf 11 | VP16 Luc act inactive
C[C@H](CO)N1C[C@H](C)[C@@H](CN(C)Cc2ccc3c(c2)OCO3)Oc2ccc(NC(=O)Nc3ccc(F)cc3)cc2CC1=O	none (no result: SMARCA2 activ, MC4R barr agon, MC4R antag cAMP)
O=C(/C=C/c1ccc(S(=O)(=O)N2CCOCC2)cc1)Nc1cc(F)ccc1F	SMARCA2 activ 9.0 | SMARCA2 act conf inactive | VP16 Luc act inactive
CC(C)n1c(/C=C/[C@@H](O)C[C@@H](O)CC(=O)O)c(-c2ccc(F)cc2)c2ccccc21	SMARCA2 activ 12.3 | SMARCA2 act conf 24.8 | VP16 Luc act inactive
CCOc1ccc(OCc2cccc(C(=O)N/N=C/c3cccnc3)c2)cc1	SMARCA2 activ 8.5 (no result: CFTR F508del cor) | SMARCA2 act conf 13 | VP16 Luc act 21
C[C@@H]1CCCCO[C@H](CN(C)C(=O)c2ccncc2)[C@H](C)CN([C@@H](C)CO)C(=O)c2cc(NS(C)(=O)=O)ccc2O1	none (no result: SMARCA2 activ, MC4R barr agon, MC4R antag cAMP)
COc1ccc(S(=O)(=O)Nc2ccc3c(c2)CC(=O)N([C@@H](C)CO)C[C@H](C)[C@H](CN(C)S(=O)(=O)c2c(C)noc2C)O3)cc1	none (no result: SMARCA2 activ, MC4R barr agon, MC4R antag cAMP)
N#C/C(=C\c1c[nH]c2ccccc12)C(=O)NC1CC1	SMARCA2 activ 10 | SMARCA2 act conf 11 | VP16 Luc act 11
COc1ccc(OCc2cccc(C(=O)NN)c2)cc1	SMARCA2 activ 13 (no result: CFTR F508del cor) | SMARCA2 act conf 9.4 | VP16 Luc act 16
CC(=O)c1ccccc1NC(=O)CSc1nc2ccccc2c(=O)n1CCCN1CCOCC1	none
O=C(CCc1nnc(CCCCc2ccccc2)o1)N(CCO)Cc1ccccc1	none
C[C@@H]1CN([C@H](C)CO)C(=O)c2cccc(NC(=O)C3CCCCC3)c2O[C@H]1CN(C)S(=O)(=O)c1ccccc1	none (no result: SMARCA2 activ, MC4R barr agon, MC4R antag cAMP)
C[C@H]1CN([C@@H](C)CO)C(=O)c2cc(NC(=O)C3CC3)ccc2O[C@H]1CN(C)Cc1ccccc1	none (no result: SMARCA2 activ, MC4R barr agon, MC4R antag cAMP)
CC(=O)c1ccc(NC(=O)c2ccn[nH]2)cc1	SMARCA2 activ 8.2 (no result: CFTR F508del cor) | SMARCA2 act conf 8.0 | VP16 Luc act 8.0
O=C1C=C(N(CCO)Cc2ccccc2)c2ccccc2C1=O	none (no result: SMARCA2 activ, CFTR F508del cor)
C[C@@H]1CN([C@@H](C)CO)C(=O)Cc2cc(NC(=O)Nc3cccc4ccccc34)ccc2O[C@H]1CN(C)C	none (no result: SMARCA2 activ, MC4R barr agon, MC4R antag cAMP)
Cc1ccc(S(=O)(=O)Nc2cccc3c2O[C@H](CN(C)Cc2ccc(C(=O)O)cc2)[C@@H](C)CN([C@@H](C)CO)C3=O)cc1	none (no result: SMARCA2 activ, MC4R barr agon, MC4R antag cAMP)
Cc1sc2nc(SCC(=O)Nc3ccc(Cl)c(C(=O)O)c3)[nH]c(=O)c2c1C	SMARCA2 activ 8.8 | SMARCA2 act conf 9.2 | VP16 Luc act 8.9
